Assay results published in PubChem BioAssay.
Records with an inconclusive call do not appear.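 How the source made its calls, unless noted: active means viability increase at or above a cutoff of the median across tested compounds plus 3 SD (cut at about 8.5% in these data, passing the limit was not always enough); inconclusive means some gains above the cutoff, reason not given; inactive means the rest.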

How the values were obtained:
[1] = S. cerevisiae growth inhibition in permissive medium (OD615), pilot counter-assay for S. cerevisiae lifespan shortening project, permissive growth control (AID 705;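 active means growth inhibition above 25% in both replicates, a cutoff set 3 SD above the mean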); settings: OD615, 24 h, at 10 µM, stronger effect = higher value
How it was run: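 System: Engineered DeaD yeast | Buffer or medium: SC raffinose/galactose permissive medium | Doses: 10 µM single dose, 0.25% DMSO | Times: 24 h exposure, 30 °C | Measured by: OD615 turbidity read | Read-out: Yeast growth inhibition indicated by reduced 24 h OD615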

[2] = S. cerevisiae growth inhibition in restrictive medium, OD615, pilot screen, restrictive growth control, yeast lifespan reduction project (AID 706;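 active means growth inhibition above a set limit, 3 SD over mean compound inhibition, in both replicates, cut at about 43% in these data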;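 further: modified DeaD lifespan yeast strain shifted to restrictive glucose medium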); settings: OD615, 48 h, at 10 µM, stronger effect = higher value
How it was run: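 Assay system: engineered S. cerevisiae DeaD strain; Buffer or medium: CSMM-D glucose medium; Dosing: 10 µM compound, 0.25% DMSO; Times: cell pre-growth 4 h, compound exposure 48 h, 30 °C; Detection: absorbance (optical density) measured at 615 nm.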

[3] = doxorubicin toxicity protection in MRP-1 cells – H69AR cells, CellTiter-Glo, duplicate, MRP-1 activator project, pilot screen (AID 807); settings: H69AR viability with doxorubicin, CellTiter-Glo luminescence; at 10 µM; stronger effect = higher value;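 further: compound pretreatment 18-22 h then 72 h combined with doxorubicin; 0% = doxorubicin alone and 100% = vehicle without doxorubicin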
[4] = viability of HCT116 without oncogenic beta-catenin – human colon tumor cells, pilot screen (AID 823;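 active means cell viability at or below a set limit in both duplicate runs, the limit being the all-compound median minus 4 SD, cut at about 23% in these data, passing the limit was not always enough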;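 further: 0% = wells killed by 20 µM Hyamine and 100% = untreated DMSO cell wells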); settings: HCT116 beta-catenin knockout viability, CellTiter-Glo, 60 h; at 10 µM; stronger effect = lower value
[5] = viability of PTEN-null HCT116 cells – cell-based, HCT116 clonal line, CellTiter-Glo, pilot screen (AID 824;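 active means viability at or below 27.92% in each of two runs, the all-compound median minus 4 SD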;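 further: 0% = 20 µM Hyamine control and 100% = vehicle cell control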); settings: HCT116 PTEN-deleted viability, 60 h, at 10 µM, stronger effect = lower value
[6] = RAM pathway blockade in budding yeast – dse1pr::URA3 reporter, 5-FOA selection, pilot screen (AID 869;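 active means inhibition over a set limit, the all-compound mean plus 3 SD, in both replicate runs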;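 further: 0% = DMSO wells with no growth and 100% = 10 µM 1-NA-PP1 with full growth; RAM network block rescues cells from 5-FOA so hits raise OD615 growth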); settings: S. cerevisiae dse1pr::URA3 5-FOA growth, OD615, 2 d; at 10 µM; stronger effect = higher value; strain carries analog-sensitive mutant Cbk1 kinase
[7] = RAM signaling pathway blockade in yeast – S. cerevisiae, Pdr1DBD-CYC8 efflux-inhibited sensitized strain, primary screen (AID 1298;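 active means RAM network inhibition above 8.4% in each of two replicates, 3 SD over the compound average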;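 further: 0% = DMSO untreated cells without growth and 100% = 10 µM 1-NA-PP1 full growth; higher means more yeast growth rescued from 5-FOA killing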); settings: S. cerevisiae cbk1-as DSE1-URA3 strain, 5-FOA growth OD615, 2 d; at 50 µM; stronger effect = higher value

CCOc1cccc(OCCOCCN(C)Cc2ccccc2)c1
inactive: growth inhibition [1] 2.5% | growth inhibition [2] -3.23% | viability increase [3] -4.15% | viability [4] 75.3% | viability [5] 78.9% | inhibition [6] 0.55% | RAM network inhibition [7] 0.2%

O=C(OCN1C(=O)c2ccccc2C1=O)c1ccco1
inactive: growth inhibition [1] -3.8% | growth inhibition [2] 0.045% | viability increase [3] -2.17% | viability [4] 96.7% | viability [5] 93.3% | inhibition [6] 3.23% | RAM network inhibition [7] 3.35%

Nc1nc2n(n1)C(c1ccccc1Cl)CC(c1ccc(F)cc1)N2 (configuration not stated)
inactive: growth inhibition [1] 0.695% | growth inhibition [2] 2.18% | viability increase [3] -0.54% | viability [4] 91.6% | viability [5] 88.8% | inhibition [6] 2.58% | RAM network inhibition [7] 0.48%

COc1ccccc1NC(=O)C1=C(C)NC(=O)NC1c1cccc(OC)c1OC (configuration not stated)
inactive: growth inhibition [1] -3.89% | growth inhibition [2] 2.57% | viability increase [3] -2.1% | viability [4] 104% | viability [5] 94.8% | inhibition [6] 0.545% | RAM network inhibition [7] 3.58%

COc1ccc(OC)c(-c2nnc(NC(=O)C(C)Sc3nncn3C)s2)c1 (configuration not stated)
inactive: growth inhibition [1] -1.32% | growth inhibition [2] 23.7% | viability increase [3] -4.48% | viability [4] 106% | viability [5] 95.5% | inhibition [6] 0.65% | RAM network inhibition [7] 0.37%

CCOC(=O)N1CCN(C2CC(=O)N(c3ccccc3)C2=O)CC1 (configuration not stated)
inactive: growth inhibition [1] 4.38% | growth inhibition [2] 10.5% | viability increase [3] 0.58% | viability [4] 100% | viability [5] 101% | inhibition [6] 0.005% | RAM network inhibition [7] -0.04%

CN1CCN(Cc2nc3c(c(=O)n(C)c(=O)n3C)n2CCc2ccccc2)CC1
inactive: growth inhibition [1] -8.96% | growth inhibition [2] -4.14% | viability increase [3] -1.67% | viability [4] 92.8% | viability [5] 103% | inhibition [6] 0.895% | RAM network inhibition [7] 2.53%

CC1CCN(c2nc3c(c(=O)[nH]c(=O)n3C)n2Cc2ccccc2Cl)CC1
inactive: growth inhibition [1] -10.2% | growth inhibition [2] -20.9% | viability increase [3] -6.47% | viability [4] 87.6% | viability [5] 72% | inhibition [6] 2.75% | RAM network inhibition [7] 9.67%

COC(=O)CN1C(=O)COc2ccc(Cl)cc21
inactive: growth inhibition [1] 4.22% | growth inhibition [2] -4.81% | viability increase [3] -0.89% | viability [4] 104% | viability [5] 94% | inhibition [6] 0.605% | RAM network inhibition [7] 2.29%

CCOC(=O)c1c(CN2CCCCC2)n(C)c2ccc(OC)c(S(=O)(=O)c3ccccc3)c12
inactive: growth inhibition [1] -6.81% | growth inhibition [2] -19.7% | viability increase [3] -3.9% | viability [4] 96.3% | viability [5] 92.4% | inhibition [6] 0.105% | RAM network inhibition [7] 3.27%

CCc1cc(C(=O)Cc2ccc(F)cc2)c(O)cc1O
inactive: growth inhibition [1] -1.34% | growth inhibition [2] -3.73% | viability increase [3] -3.8% | viability [4] 98.8% | viability [5] 86.5% | inhibition [6] 0.665% | RAM network inhibition [7] -2.4%

COc1cc(CNC(=O)OCC(C)C)cc(OC)c1OC
inactive: growth inhibition [1] -11.4% | growth inhibition [2] -20.8% | viability increase [3] -0.03% | viability [4] 99.7% | viability [5] 99% | inhibition [6] 0.19% | RAM network inhibition [7] -0.93%

O=C(NCc1ccco1)c1ccc(Br)c(S(=O)(=O)N2CCCCC2)c1
inactive: growth inhibition [1] 2.44% | growth inhibition [2] -6.06% | viability increase [3] -2.69% | viability [4] 88.8% | viability [5] 88.1% | inhibition [6] 2.61% | RAM network inhibition [7] 4.59%

O=C(O)C1C2C=CC3(CN(Cc4ccco4)C(=O)C13)O2 (configuration not stated)
inactive: growth inhibition [1] -11.7% | growth inhibition [2] 4.86% | viability increase [3] -0.96% | viability [4] 112% | viability [5] 95.6% | inhibition [6] 0.815% | RAM network inhibition [7] -0.52%

Cc1ccccc1NC(=O)CCN1CCN(Cc2ccccc2)CC1
inactive: growth inhibition [1] -9.43% | growth inhibition [2] 3.58% | viability increase [3] -3.29% | viability [4] 94.8% | viability [5] 89.6% | inhibition [6] 1.85% | RAM network inhibition [7] 5.05%

Cn1c2ccccc2c2c(C(=O)O)cn(C3CCCC3)c(=O)c21
inactive: growth inhibition [1] 3.4% | growth inhibition [2] 1.83% | viability increase [3] -3.21% | viability [4] 91.4% | viability [5] 91.7% | inhibition [6] 1.46% | RAM network inhibition [7] 4.9%

CCCCn1c(C(C)NC(=O)COC)nc2ccccc21 (configuration not stated)
inactive: growth inhibition [1] -3.38% | growth inhibition [2] 1.68% | viability increase [3] -0.01% | viability [4] 91.4% | viability [5] 101% | inhibition [6] 1.94% | RAM network inhibition [7] 0.2%

COc1ccc(CN2CCNC(=O)C2CC(=O)O)cc1OC (configuration not stated)
inactive: growth inhibition [1] -14.2% | growth inhibition [2] -7.95% | viability increase [3] 1.18% | viability [4] 105% | viability [5] 101% | inhibition [6] 0.38% | RAM network inhibition [7] -0.52%

CCCOc1ccc(C2c3c(oc4cc(C)c(C)cc4c3=O)C(=O)N2CCCN(C)C)cc1 (configuration not stated)
inactive: growth inhibition [1] -3.96% | growth inhibition [2] -1.01% | viability increase [3] 0.77% | viability [4] 104% | viability [5] 109% | inhibition [6] 0.185% | RAM network inhibition [7] -0.1%

O=C(O)CC1Sc2ccccc2NC1=O (configuration not stated)
inactive: growth inhibition [1] -7.26% | growth inhibition [2] 0.575% | viability increase [3] -1.79% | viability [4] 90.2% | viability [5] 96% | inhibition [6] 1.49% | RAM network inhibition [7] 4.47%

Cc1nc2ccc3nc(NC(=O)C4COc5ccccc5O4)sc3c2s1 (configuration not stated)
inactive: growth inhibition [1] -10.6% | growth inhibition [2] 0.74% | viability increase [3] -4.93% | viability [4] 86.8% | viability [5] 80.6% | inhibition [6] 1.55% | RAM network inhibition [7] -0.06%

CC1CCN(CC(O)COc2cccc(F)c2)CC1 (configuration not stated)
inactive: growth inhibition [1] -14.2% | growth inhibition [2] -6.4% | viability increase [3] -0.94% | viability [4] 96.7% | viability [5] 92.2% | inhibition [6] -0.65% | RAM network inhibition [7] 0.62%

CCc1ccc(C2CC(=O)N3CN(c4ccccc4)CSC3=C2C#N)cc1 (configuration not stated)
inactive: growth inhibition [1] 3.98% | growth inhibition [2] 21.7% | viability increase [3] -3.73% | viability [4] 101% | viability [5] 90.6% | inhibition [6] 1.68% | RAM network inhibition [7] -0.78%

CC1(C)NC(=O)N(CC(O)COc2ccc(N3C(=O)c4ccccc4C3=O)cc2)C1=O (configuration not stated)
inactive: growth inhibition [1] -3.45% | growth inhibition [2] -3.49% | viability increase [3] -1.32% | viability [4] 102% | viability [5] 96.5% | inhibition [6] 1.87% | RAM network inhibition [7] 0.17%

COC(=O)CN(c1ccccc1)S(=O)(=O)c1ccccc1
inactive: growth inhibition [1] -15.8% | growth inhibition [2] -2.47% | viability increase [3] -0.03% | viability [4] 101% | viability [5] 99.8% | inhibition [6] 1.01% | RAM network inhibition [7] 0.88%

COc1ccc(C2CC(C(F)(F)F)n3nc(C(=O)O)c(Cl)c3N2)cc1OC (configuration not stated)
inactive: growth inhibition [1] -2.51% | growth inhibition [2] -1.92% | viability increase [3] 0.25% | viability [4] 105% | viability [5] 97.6% | inhibition [6] 0.77% | RAM network inhibition [7] 2.86%

CCN(CCNC(=O)Cn1cc2c(n1)CCCC2)c1ccccc1
inactive: growth inhibition [1] -4.85% | growth inhibition [2] -6.55% | viability increase [3] 0.42% | viability [4] 109% | viability [5] 93.5% | inhibition [6] 2.4% | RAM network inhibition [7] 0.1%

CC1CSc2nnc(CCc3ccccc3)n21 (configuration not stated)
inactive: growth inhibition [1] 2.06% | growth inhibition [2] -7.96% | viability increase [3] -2.61% | viability [4] 107% | viability [5] 89.2% | inhibition [6] 0.37% | RAM network inhibition [7] -0.11%

COc1ccc(C2OC(=O)CC2C(=O)N2CCN(c3cc(Cl)ccc3C)CC2)cc1OC (configuration not stated)
inactive: growth inhibition [1] -0.42% | growth inhibition [2] 4.67% | viability increase [3] -2.26% | viability [4] 96.8% | viability [5] 95.5% | inhibition [6] 0.44% | RAM network inhibition [7] 2.7%

CCOC(=O)c1ccc(NC(=O)CSc2nnc(Cn3c(=O)sc4ccccc43)n2C)cc1
inactive: growth inhibition [1] -8.11% | growth inhibition [2] 12% | viability increase [3] -2.6% | viability [4] 94.1% | viability [5] 88.5% | inhibition [6] 0.665% | RAM network inhibition [7] 3.59%

CN(C)/C=N/c1c(C#N)cnn1-c1ccccc1
inactive: growth inhibition [1] -5.88% | growth inhibition [2] -14.5% | viability increase [3] -1.11% | viability [4] 103% | viability [5] 96.6% | inhibition [6] 1.95% | RAM network inhibition [7] 4.32%

CC(C)(C)c1ccc(-c2nnc3sc(-c4ccccn4)nn23)cc1
inactive: growth inhibition [1] -19.2% | growth inhibition [2] -24.6% | viability increase [3] 0.61% | viability [4] 100% | viability [5] 89.2% | inhibition [6] 2.01% | RAM network inhibition [7] 1.31%

CCc1ccc(C2CC(c3ccccc3)Nc3nc(N)nn32)cc1 (configuration not stated)
inactive: growth inhibition [1] -5.9% | growth inhibition [2] -6.06% | viability increase [3] 0.7% | viability [4] 97.3% | viability [5] 100% | inhibition [6] -0.27% | RAM network inhibition [7] 5.98%

Cc1cccc2sc(NC(=O)c3ccc(Cl)s3)nc12
inactive: growth inhibition [1] -21.9% | growth inhibition [2] -21.5% | viability increase [3] -7.7% | viability [4] 68.7% | viability [5] 56% | inhibition [6] 2.64% | RAM network inhibition [7] 5.32%

O=C(O)CCCC(=O)N1CCN(c2cccc(Cl)c2)CC1
inactive: growth inhibition [1] -2.97% | growth inhibition [2] -1.71% | viability increase [3] -1.22% | viability [4] 95.2% | viability [5] 86.2% | inhibition [6] 2.33% | RAM network inhibition [7] 4.6%

N#Cc1cccc(NC(=O)NCCc2c[nH]c3ccccc23)c1
inactive: growth inhibition [1] -17.4% | growth inhibition [2] 1.5% | viability increase [3] -4.55% | viability [4] 93.1% | viability [5] 90.2% | inhibition [6] -0.125% | RAM network inhibition [7] 4.4%
